Here are results for 3 compounds from article PMC5935105 (Analytical biochemistry, 2018).

In assay [1] the target is SOS-catalyzed nucleotide exchange on RAS (SOScat, K-RAS G12D) (Homo sapiens, UniProt Q07889). As to the kind of experiment: SOS-catalyzed nucleotide exchange assay using BODIPY-GDP-loaded RAS. The format is biochemical. As to conditions: average of the two values of Table 1; 100 μM compound; normalized to API. The procedure, abridged: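 SOScat (residues 564–1049) with BODIPY-GDP-loaded RAS in 25 mM Tris pH 7.5, 50 mM NaCl, 1 mM MgCl2. Compound added at 10 s and unlabeled GTP at 120 s; fluorescence loss followed for 30 min. Rates come from single-exponential decay fits, normalized between SOS-catalyzed exchange without compound (0) and the maximal rate from the control compound on each plate (100).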

Assay [2] deals with RAS-GTP levels in HeLa cells. Put plainly: RAS-GTP levels in HeLa cells. The format is cell-based. As to conditions: 30 minutes, up to 200 μM compound.
The subject of assay [3] is phospho ERK1/2 T202/Y204 levels in HeLa cells. As to the kind of experiment: phospho ERK1/2 T202/Y204 levels in HeLa cells. The format is cell-based. As to conditions: 30 minutes; for phospho ERK levels at higher concentrations: higher concentrations (up to 200 μM); for phospho ERK levels at lower concentrations: lower concentrations of compound.

On to `CCCN1CCC(NCCC(c2ccccc2)c2ccccc2)CC1` [Compound 4, N-(3,3-diphenylpropyl)-1-propylpiperidin-4-amine], for which the “Average Relative Rate of Nucleotide Exchange at 100 μM” value in assay [1] amounted to 50.9%. For the same compound, in assay [2], the “RAS-GTP levels relative to DMSO control” value is listed as “did not cause an increase in RAS-GTP levels”.

On to `N[C@@H](Cc1c[nH]c2ccccc12)C(=O)NC1CCN(Cc2c[nH]c3ccc(Cl)cc23)CC1` [API, (S)-2-amino-N-(1-((5-chloro-1H-indol-3-yl)methyl)piperidin-4-yl)-3-(1H-indol-3-yl)propanamide, reference compound], for which, in assay [3], the “phospho ERK levels at higher concentrations” value is reported as “inhibition of phospho ERK levels was observed” and the “phospho ERK levels at lower concentrations” value is “induction of phospho ERK levels”. In assay [1], the “Average Relative Rate of Nucleotide Exchange at 100 μM” value is reported as 100%. Moreover, the “RAS-GTP levels relative to DMSO control” value in assay [2] was “increase in RAS-GTP levels was observed”.

As to `c1ccc(C(CCNC2CCNCC2)c2ccccc2)cc1` [Compound 4a, N-(3,3-diphenylpropyl)piperidin-4-amine], in assay [3], the “phospho ERK levels at higher concentrations” value is “inhibition of phospho ERK levels was observed” and the “phospho ERK levels at lower concentrations” value is “induction of phospho ERK levels”. For the same compound, the “Average Relative Rate of Nucleotide Exchange at 100 μM” value in assay [1] turned out to be 69.1%. Further, the “RAS-GTP levels relative to DMSO control” value in assay [2] is reported as “increase in RAS-GTP levels was observed”.
